Data on nine compounds can be found in ChEMBL document CHEMBL1126138, “Preparation and opioid activity of analogues of the analgesic dipeptide 2,6-dimethyl-L-tyrosyl-N-(3-phenylpropyl)-D-alaninamide” (J Med Chem, 1992).

The species named for assay [1] is Mus musculus. As to the kind of experiment: Analgesic activity evaluated in mice by writhing test (confidence limit). Type of assay: functional. On the technique in general: In writhing tests, fewer writhes than in controls are read as antinociception.
In assay [2] the target is Mu-type opioid receptor (Rattus norvegicus, UniProt P33535). Put plainly: Binding ability towards opioid receptor mu expressed in homogenates of rat brain. Type of assay: tissue-based.
Mu-type opioid receptor, sequence (P33535 whole entry): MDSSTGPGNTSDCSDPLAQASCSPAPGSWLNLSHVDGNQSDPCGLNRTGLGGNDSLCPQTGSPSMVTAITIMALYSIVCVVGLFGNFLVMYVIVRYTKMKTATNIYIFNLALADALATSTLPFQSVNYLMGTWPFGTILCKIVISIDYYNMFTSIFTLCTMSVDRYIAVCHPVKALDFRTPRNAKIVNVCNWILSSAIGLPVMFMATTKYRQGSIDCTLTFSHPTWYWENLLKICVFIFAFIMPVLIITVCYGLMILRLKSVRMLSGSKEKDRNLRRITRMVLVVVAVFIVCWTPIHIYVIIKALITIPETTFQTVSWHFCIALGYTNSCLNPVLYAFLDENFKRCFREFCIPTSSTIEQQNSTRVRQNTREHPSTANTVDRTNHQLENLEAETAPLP
The target of assay [3] is Kappa-type opioid receptor (Rattus norvegicus) (UniProt P34975). As to the kind of experiment: Ratio of IC50 of opioid receptor kappa to IC50 opioid receptor mu.
Kappa-type opioid receptor (Rattus norvegicus), sequence (P34975 whole entry): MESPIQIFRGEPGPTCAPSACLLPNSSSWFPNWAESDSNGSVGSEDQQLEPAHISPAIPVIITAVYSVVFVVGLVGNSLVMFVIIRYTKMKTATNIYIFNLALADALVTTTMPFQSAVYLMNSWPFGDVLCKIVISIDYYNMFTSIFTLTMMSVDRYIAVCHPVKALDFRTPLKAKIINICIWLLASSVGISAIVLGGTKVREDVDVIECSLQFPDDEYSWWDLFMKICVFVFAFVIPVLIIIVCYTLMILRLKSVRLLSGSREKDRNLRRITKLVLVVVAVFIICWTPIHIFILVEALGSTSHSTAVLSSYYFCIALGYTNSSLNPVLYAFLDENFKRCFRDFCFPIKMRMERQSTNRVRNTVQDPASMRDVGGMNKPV
Assay [4] addresses Delta-type opioid receptor (Rattus norvegicus, UniProt P33533). As to the kind of experiment: Binding ability towards opioid receptor delta expressed in homogenates of rat brain. The class given is tissue-based.
For assay [5], the target named is Delta-type opioid receptor (Rattus norvegicus) (UniProt P33533). Put plainly: Ratio of IC50 of opioid receptor delta to IC50 opioid receptor mu.
Delta-type opioid receptor (Rattus norvegicus), sequence (P33533 whole entry): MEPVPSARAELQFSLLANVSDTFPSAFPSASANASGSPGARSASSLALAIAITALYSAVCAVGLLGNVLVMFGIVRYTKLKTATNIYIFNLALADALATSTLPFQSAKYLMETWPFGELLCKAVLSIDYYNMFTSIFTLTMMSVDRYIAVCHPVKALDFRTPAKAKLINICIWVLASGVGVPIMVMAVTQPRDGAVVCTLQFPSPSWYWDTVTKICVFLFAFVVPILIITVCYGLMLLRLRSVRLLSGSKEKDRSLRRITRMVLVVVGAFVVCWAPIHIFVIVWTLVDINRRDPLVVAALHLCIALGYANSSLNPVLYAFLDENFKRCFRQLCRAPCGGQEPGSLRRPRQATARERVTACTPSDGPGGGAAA
The target is the same in assay [6]. As to the kind of experiment: Binding ability towards opioid receptor delta expressed in homogenates of rat brain at 100 nM concentration. Type of assay: tissue-based. The method in brief:
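Rat brain homogenate, δ opioid binding site. Test compound at 100 nM. The value is the maximum percent displacement at that concentration.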

Assay [7] concerns Mus musculus. As to the kind of experiment: Number of mice of those tested in which 10 mg/kg compound inhibited writhing. The class given is functional. Summed up: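 Mouse writhing test with a single 10 mg/kg dose of compound. The value is the count of mice whose writhing was inhibited, out of the number tested.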

Delta-type opioid receptor, sequence (P33533 whole entry): as above

A word on the ED50: it is the midpoint of the dose-response relation. Read a low ED50 as greater potency. A word on the IC50: it is the concentration that gives 50% inhibition. A higher IC50 goes with weaker potency. In the case of `Cc1cc(O)cc(C)c1C[C@H](N)C(=O)N[C@H](C)C(=O)NCCCc1ccccc1`, the 50% effect level in assay [1] (ED50) was put at a dose of 0.52 mg/kg. The IC50 in assay [2] stood at 0.13 nM; in assay [4] it was 3.98 nM. Besides, the values for the Ratio in assay [3] and in assay [5] were 2920 and 30.6, respectively.
Consider `Cc1cc(O)cc(C)c1C[C@H](N)C(=O)N[C@H](CO)COCCCc1ccccc1`, for which the ED50 in assay [1] stood at 2.1 mg/kg. The IC50 in assay [2] amounted to 1.67 nM; in assay [4], 233 nM. Besides, the Ratio in assay [3] was 3530; in assay [5] it was 139.
Consider `Cc1cc(O)cc(C)c1C[C@H](N)C(=O)NC(C)/C=C/CCCc1ccccc1` (some centres not stated), for which the ED50 in assay [1] was 2.1 mg/kg. The IC50 in assay [2] was determined as 5.4 nM. Further, the Ratio in assay [3] was found to be 1100. The compound also gave a Displacement in assay [6] of 39.3%.
`Cc1cc(O)cc(C)c1C[C@H](N)C(=O)N1CCCCC1CNCCCc1ccccc1` (some centres not stated) registered a No. of mice in assay [7] of 3. For the same compound, the IC50 in assay [2] turned out to be 0.045 nM; in assay [4], 12.1 nM. The Ratio in assay [3] was 222; in assay [5], 269.
For `Cc1cc(O)cc(C)c1C[C@H](N)C(=O)N[C@H](C)COCCCc1ccccc1`, in assay [7], the No. of mice is listed as 3. Also, the Ratio in assay [3] was found to be 2600; in assay [5], 42. In addition, the IC50 in assay [4] was 21 nM.
In turn, `Cc1cc(O)cc(C)c1C[C@H](N)C(=O)N[C@H](C)CNCCCc1ccccc1` registered a No. of mice in assay [7] of 4. Also, the IC50 in assay [2] was 0.13 nM; in assay [4], 46 nM. For the same compound, the Ratio in assay [3] worked out at 2540; in assay [5], 354.
Compound `Cc1cc(O)cc(C)c1C[C@H](N)C(=O)N1CCCCC1COCCCc1ccccc1` (some centres not stated) showed an ED50 in assay [1] of 2.1 mg/kg. Moreover, the IC50 in assay [2] worked out at 1.62 nM; in assay [4], 110 nM. In addition, the Ratio came out at 173 in assay [3] and 67.9 in assay [5].
Consider `Cc1cc(O)cc(C)c1C[C@H](N)C(=O)NC(C)/C(F)=C/CCCc1ccccc1` (some centres not stated), for which the ED50 in assay [1] was determined as 2.1 mg/kg. The compound also gave an IC50 in assay [2] of 6.9 nM. Besides, the Ratio in assay [3] was found to be 1160. For the same compound, in assay [6], the Displacement was determined as 47.3%.
The compound `Cc1cc(O)cc(C)c1C[C@H](N)C(=O)N[C@@H](COCCCc1ccccc1)COC(C)(C)C` returned a median effective dose (ED50) in assay [1] of 1.7 mg/kg. Further, the IC50 worked out at 33 nM in assay [2] and 340 nM in assay [4]. The Ratio was 282 in assay [3] and 10.3 in assay [5].
